Measurements of several laboratories.
Lines come from different studies, so protocols differ.
Target: Protein-tyrosine kinase 2-beta (PTK2B, Homo sapiens, UniProt Q14289)

SMILES | test | conditions | remaining binding [%]
Cc1cnc(Nc2ccc(C(=O)N3CCC(N4CCCC4)CC3)cc2)nc1-c1cc2ccccc2s1 | binding, competition with immobilised ligand | 1 µM | 28
CC(=O)c1c(NS(C)(=O)=O)c2cc(-c3ccc(Cl)cc3)c(-c3ccc(Cl)cc3Cl)nc2n(C)c1=O | cell-free assay, competition with immobilised ligand | 1 µM | 100
O=C(c1ccc(Nc2ncc(Cl)c(-c3ccc(Cl)s3)n2)cc1)N1CCC(N2CCCC2)CC1 | binding, competition with immobilised ligand | 1 µM | 49
COc1cnc(Nc2cccc(S(N)(=O)=O)c2)nc1N1CCN(c2ccccc2)CC1 | binding, competition with immobilised ligand | 1 µM | 89
CCN1CCN(Cc2ccc(C(=O)Nc3ccc(C)c(Oc4ccc5c(c4)CC(=O)N5)c3)cc2C(F)(F)F)CC1 | binding, competition with immobilised ligand | 1 µM | 49
c1cnn2ncc(-c3ccnc(N4CCC45COC5)n3)c2c1 | binding | 1 µM | 80
COc1cnc(Nc2cccc(S(N)(=O)=O)c2)nc1N1CCN(c2ccccc2)C(=O)C1 | binding, competition with immobilised ligand | 1 µM | 100
Cc1c[nH]c2nccc(Oc3c(F)cc(Nc4cc(Cl)nc(N)n4)cc3F)c12 | cell-free assay, competition with immobilised ligand | 0.1 µM | 90
COc1ccnn2ncc(-c3ccnc(N(C)C)n3)c12 | binding | 1 µM | 100
C=CC(=O)N1CCC(C(=O)NCC(=O)N2CCN(c3nc(-c4cnc(N)nc4C(F)F)nc(N4CCOCC4)n3)CC2)CC1 | binding, competition with immobilised ligand | 1 µM | 100
CN(C)C(=O)Cn1cc(-c2nc([C@@](C)(c3ccc(-c4cnc(N)nc4)cc3)C3CC3)no2)cn1 | cell-free assay, competition with immobilised ligand | 1 µM | 87
O=C(NCCCN1CCOCC1)c1ccc(Nc2nccc(-c3cc4ccccc4s3)n2)cc1 | binding, competition with immobilised ligand | 1 µM | 64
CS(=O)(=O)c1cc(C2(NC(=O)c3cncc4c3cnn4-c3ccc(F)cc3)CC2)ccn1 | cell-free assay, competition with immobilised ligand | 1 µM | 100
CN(C)c1nccc(-c2cnc3ncccn23)n1 | binding | 1 µM | 92
O=C(NCC1CCOCC1)c1n[nH]cc1NC(=O)c1c(F)cccc1F | binding, competition with immobilised ligand | 1 µM | 100
Cc1cnn2ncc(-c3ccnc(N(C)C)n3)c2c1 | binding | 1 µM | 100
C[C@@H](c1ccc(-n2cnc3c(N)ncnc32)cc1)N1CCc2nn(C)c(Cc3ccccc3)c2C1=O | binding, competition with immobilised ligand | 0.1 µM | 95
CO[C@H]1CC[C@H](CNc2ccc(S(=O)(=O)NC(=O)c3ccc(N4CCN(CC5=C(c6ccc(Cl)cc6)CC(C)(C)CC5)CC4)cc3Oc3cnc4[nH]ccc4c3)cc2[N+](=O)[O-])CC1 | cell-free assay, competition with immobilised ligand | 1 µM | 87
N[C@@H]1CCN(c2nccc(-c3cnn4ncccc34)n2)C1 | binding | 1 µM | 100
O=C(O)[C@H]1[C@H](Cn2nnc3ccccc3c2=O)CC[C@@H]1C(=O)c1ccc(OCCC2CCOCC2)cc1 | cell-free assay, competition with immobilised ligand | 1 µM | 75
CN(C)c1ncc(F)c(-c2cnn3ncccc23)n1 | binding | 1 µM | 100
